Data set [1] can be described thus: Tmax in monkey at 2.5 mg/kg, po by LC-MS method. In kind it is ADME, organism-based, Macaca mulatta. To be noted: rhesus monkey, in vivo. An outline of the steps:
(§1)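 Single dose in dog or monkey, 1 mg/kg IV or 2.5 mg/kg PO. Plasma drug measured by LC-MS after acetonitrile protein precipitation with an internal standard. Quantified by linear regression of parent/internal-standard peak-area ratio against spiked standards.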

Data set [2] is described as follows: Half life in rat at 3 mg/kg, po by LC-MS method. Type of data set: ADME, organism-based. The following applies: in vivo. An outline of the steps: (§2)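 Single dose, 3 mg/kg, in mouse or rat. IV vehicle: DMSO:Tween 80:PEG-400:D5W 2:5:20:73 (v/v). PO vehicle: Phosol 53 MCT:PEG-400:Poloxamer 124:Cremophor RH40 40:20:20:20 (w/w). Acetonitrile protein precipitation, then LC-MS/MS in negative-ion MRM against an internal standard; LOQ ~20 ng/mL.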

The nature of data set [3]: Drug level in rat at 3 mg/kg, po at 24 hrs by LC-MS method. Type of data set: ADME, organism-based. To be noted: in vivo, read-out: Drug uptake. An outline of the steps:
as §2

Data set [4] deals with T1, Nonstructural protein 5A (Hepatitis C virus), Q5L478 [Y93H].
T1 sequence (whole entry): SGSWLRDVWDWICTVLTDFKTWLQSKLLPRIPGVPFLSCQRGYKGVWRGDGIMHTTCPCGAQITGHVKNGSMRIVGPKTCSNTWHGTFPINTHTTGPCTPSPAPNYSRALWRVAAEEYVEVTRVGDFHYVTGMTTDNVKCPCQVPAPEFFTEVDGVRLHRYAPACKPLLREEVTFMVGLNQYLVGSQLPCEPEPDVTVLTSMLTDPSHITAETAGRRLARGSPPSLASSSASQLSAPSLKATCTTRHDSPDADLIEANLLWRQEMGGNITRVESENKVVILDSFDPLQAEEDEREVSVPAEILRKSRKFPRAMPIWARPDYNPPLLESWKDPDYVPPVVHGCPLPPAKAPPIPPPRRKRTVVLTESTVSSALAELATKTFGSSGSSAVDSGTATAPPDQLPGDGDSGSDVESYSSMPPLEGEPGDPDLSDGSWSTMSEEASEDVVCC
The experiment in a line: Inhibition of NS5A Y93H mutant in HuH7 cell infected HCV genotype 1b Con1 assessed as decrease in viral replication after 4 days by luciferase reporter gene assay relative to wild type protein. To be noted: Hepatitis C virus (isolate Con1). Put shortly: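 Stable subgenomic luciferase replicons in Huh-7 cells: genotype 1b-Con1 carrying NS5A Y93H or Y93N, tested alongside the wild-type replicon. Cells are incubated 4 days with compound in DMEM with 5% FBS. Luciferase read-out, EC50 from a 4-parameter logistic fit, expressed as fold change versus wild type.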

The nature of data set [5]: Tmax in mouse at 3 mg/kg, po by LC-MS method. In kind it is ADME, organism-based. To be noted: in vivo.
The nature of data set [6]: AUClast in mouse at 3 mg/kg, po by LC-MS method. In kind it is ADME, organism-based. Also on record: dose 3 mg/kg, time 0 - last, route oral. To be noted: in vivo. An outline of the steps: as §2
Data set [7] is described as follows: Plasma clearance in rat at 3 mg/kg, iv by LC-MS method. In kind it is ADME, organism-based. Put shortly:
as §2

Data set [8] is described as follows: Oral bioavailability in rat at 3 mg/kg by LC-MS method. Type of data set: ADME, organism-based. The following applies: in vivo. An outline of the steps:
as §2

The nature of data set [9]: Cmax in rat at 3 mg/kg, po by LC-MS method. In kind it is ADME, organism-based. Also noted: dose 3 mg/kg, route oral. The following applies: in vivo. An outline of the steps:
as §2

Data set [10] is described as follows: Tmax in rat at 3 mg/kg, po by LC-MS method. In kind it is ADME, organism-based. The following applies: in vivo. Put shortly: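 Single 3 mg/kg oral dose in rat, formulated in 40:20:20:20 (w/w) Phosol 53 MCT:PEG-400:Poloxamer 124:Cremophor RH40. Heparinized plasma drawn at 0.25, 0.5, 1, 2, 4, 6, 9, 12 and 24 h. Acetonitrile protein precipitation, then LC-MS in negative-ion MRM mode. Levels read from peak-area ratio to internal standard against spiked standards by linear regression; LOQ ~20 ng/mL.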

A short description of data set [11]: Half life in rat at 3 mg/kg, iv by LC-MS method. Type of data set: ADME, organism-based. To be noted: in vivo. An outline of the steps: as §2
Data set [12] in a line: Oral bioavailability in monkey at 2.5 mg/kg by LC-MS method. Type of data set: ADME, organism-based, Macaca mulatta. To be noted: rhesus monkey, in vivo. An outline of the steps:
as §1

Data set [13] is described as follows: AUClast in mouse at 3 mg/kg, iv by LC-MS method. Type of data set: ADME, organism-based. Also noted: dose 3 mg/kg, route intravenous, time 0 - last. To be noted: in vivo. An outline of the steps:
as §2

Data set [14] can be described thus: AUClast in dog at 2.5 mg/kg, po by LC-MS method. Type of data set: ADME, organism-based, Canis lupus familiaris. Also on record: dose 2.5 mg/kg, route oral, time 0 - last. To be noted: in vivo. An outline of the steps:
as §1

A short description of data set [15]: Apparent volume of distribution in monkey at 1 mg/kg, iv by LC-MS method. In kind it is ADME, organism-based, Macaca mulatta. To be noted: rhesus monkey, in vivo, read-out: Vc. An outline of the steps:
as §1

Data set [16] has as its target T2, Nonstructural protein 5A (Hepatitis C virus) (UniProt Q5L478).
T2 sequence (whole entry): T1 sequence (whole entry) with H93Y
The experiment in a line: Inhibition of NS5A Q30R mutant in HuH7 cell infected HCV genotype 1a H77 assessed as decrease in viral replication after 4 days by luciferase reporter gene assay relative to wild type protein. The following applies: Hepatitis C virus (isolate H77). An outline of the steps: (§3)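 Stable subgenomic luciferase replicons in Huh-7 cells: genotype 1a-H77 carrying NS5A substitutions M28T, Q30E, Q30R, Y93C, Y93H or Y93N, tested alongside the wild-type replicon. Cells are incubated 4 days with compound in DMEM with 5% FBS. Luciferase read-out, EC50 by 4-parameter logistic fit, and fold change versus wild type.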
In general terms: A reporter such as luciferase makes a cellular process visible.

Data set [17] deals with T3, Nonstructural protein 5A (Hepatitis C virus), Q5L478 [Y93C].
T3 sequence (whole entry): T1 sequence (whole entry) with H93C
In words: Inhibition of NS5A Y93C mutant in HuH7 cell infected HCV genotype 1a H77 assessed as decrease in viral replication after 4 days by luciferase reporter gene assay relative to wild type protein. The following applies: Hepatitis C virus (isolate H77). Put shortly:
as §3

Data set [18] in a line: Half life in dog at 2.5 mg/kg, po by LC-MS method. In kind it is ADME, organism-based, Canis lupus familiaris. To be noted: in vivo. An outline of the steps:
as §1

Structures are written as SMILES. Numbering of substitutions follows the chain as printed.

As usually defined, the Tmax is the time from dosing to the highest level. As usually defined, the half-life is how long it takes for the measured level to halve. As usually defined, the AUC(0-t) is exposure summed from dosing to a finite time, without extrapolation to infinity. As a reminder, the clearance is the rate of elimination divided by the concentration. Usually bioavailability stands for dose-corrected exposure relative to a reference, in per cent. As usually defined, the Cmax is the maximum level reached in the sampled fluid or tissue. For the molecule `COC(=O)N[C@H](C(=O)N1CCC[C@H]1c1nc2cc([C@H]3CC[C@H](c4cc5nc([C@@H]6CCCN6C(=O)[C@@H](NC(=O)OC)[C@@H](C)OC)[nH]c5cc4F)N3c3cc(F)c(N4CCC(c5ccc(F)cc5)CC4)c(F)c3)c(F)cc2[nH]1)[C@@H](C)OC` [PIBRENTASVIR], the Tmax in data set [1] was 4 h; in data set [5] it was 11 h; in data set [10] it was 5.3 h. Further, the half-life in data set [2] is 7 h; in [11], 6.2 h; in data set [18], 8.3 h. Also, the concentration at 24 h in data set [3] was 41 nM. The fold change (FC) in data set [4] turned out to be 0.6; in data set [16], 1.7; in [17], 1.7. In addition, the AUC(0-t) in data set [6] was 20000 ng·h/mL; in data set [13] it was 252000 ng·h/mL; in data set [14] it was 5990 ng·h/mL. Further, the clearance in data set [7] was 1.17 mL/min/kg. For the same molecule, the bioavailability was determined as 9.9% in data set [8] and 14.1% in data set [12]. In [9], this molecule registered a Cmax of 250 nM. For the same molecule, the Vd in [15] was determined as 0.07 L/kg.
